L major viab: reduces viability of Leishmania major promastigotes; actives 9% (n = 200,000); inhibition, % at 10 µM; AID 1063; resazurin fluorescence viability; in the data active means inhibition above about 50%;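 further: promastigotes grown with compound for 44 hours at 28 °C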
Dynein cargo inh: dynein cargo transport inhibition. 3617.4 mouse cells, GR-EGFP nuclear translocation imaging; test concentration mostly 20 µM; stimulated with dexamethasone, 1 µM; hits give low values. z-score, hits read low. actives 0.47% (n = 220,000);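 active means plate z-score of nuclear minus cytoplasmic receptor signal below a set negative limit, without overly bright fluorescence or cell loss, cut at about -3.5 in these data, passing the limit was not always enough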;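 further: z-score of nuclear minus cytoplasmic ring GR-EGFP intensity difference per well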
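Buffer or medium: tetracycline-free induction medium containing charcoal-stripped FBS / Reagent: dexamethasone agonist, 1.0 µM final, for 30 min / Technique: automated 10x imaging of fixed Hoechst-stained cells / Times: induction 48 h, compound 1 h, agonist 30 min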
Autophagy mod: alters autophagy in cells; MEF GFP-LC3 puncta imaging; test concentration mostly 10 µM; AID 463193; calls only at 10 µM (by protocol); actives 0.98% (n = 190,000);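 active means percentage of spot-positive cells more than 3 SD above its plate mean, without a fluorescence outlier flag or 80% toxicity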;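 further: spot-positive cell cutoff set from DMSO-treated cells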
HCT116 PTEN-null: suppresses growth of cells with PTEN deletion; AID 827; viability, % at 10 µM; HCT116 PTEN-null viability, CellTiter-Glo, 60 h; hits give low values; actives 1.2% (n = 140,000);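 active means viability at or below a set limit, 4 SD under the median of all tested compounds, cut at about 3.7% in these data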;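 further: PTEN knockout HCT116 line with beta catenin targeted HCT116 as companion control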
bCat KO growth: beta-catenin-lacking colon tumor cell growth suppression. viability, % at 10 µM. HCT116 beta-catenin knockout viability, CellTiter-Glo, 60 h; hits give low values. actives 1.5% (n = 140,000). AID 818;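 active means viability at or under a set limit, the compound median less 4 SD, cut at about 6% in these data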;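 further: 0% = Hyamine 1622 control at 20 µM and 100% = untreated cell control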
* marks the source's active call; other numbers are inactive results; i = inactive; · = no result shown; + = active, no number. Sampled rows, rich in hits. Any-hit rate of the full collection: about 9.2%.

SMILES	L major viab	Dynein cargo inh	Autophagy mod	HCT116 PTEN-null	bCat KO growth
O=C1CC(Nc2cc(=O)[nH]c(=O)[nH]2)C(=O)N1c1ccccc1Cl (stereo not given)	·	0.11	·	·	·
O=C(Nc1ccc(S(=O)(=O)NCc2ccco2)cc1)c1ccc2ccccc2n1	52*	-1.3	i	62	50
COCCOC(=O)C1=C(C)NC(=O)NC1c1cn(-c2ccccc2)nc1-c1cccs1 (stereo not given)	-2	-0.94	i	94	99
O=C(Cc1cccs1)NCCSc1c(-c2ccc(Cl)cc2)[nH]c2ccccc12	29	0.36	i	12	4.7*
COc1ccc(COc2cc(-c3cccc(OC)c3)nc3ccc(NC(=O)c4ccc(N(C)C)cc4)cc23)cc1	84*	2.8	i	30	36
CCn1c(SCC(=O)Nc2ccc3c(c2)c2ccccc2n3CC)nnc1-c1ccco1	72*	-0.67	i	74	81
CC(C)C(NC(=O)C(NC(=O)C1O[C@@H]2OC(C)(C)O[C@@H]2[C@H]2OC(C)(C)O[C@@H]12)C(C)C)C(=O)O (stereo not given in full)	0	-0.54	i	·	·
C/C(CC(=O)Nc1c(C)cc(C)cc1C)=N\NC(=O)OC(C)(C)C	-4	0.15	i	101	95
Cn1cc(C(=O)N/N=C/C(Br)=C/c2ccccc2)ccc1=O	62*	-0.78	i	3.3*	3.6*
C=CCOC(=O)C1=C(C)NC(SCC(=O)Nc2ccc(C)c(Cl)c2)=C(C#N)C1c1ccco1 (stereo not given)	17	-0.49	+	15	4.2*
O=C(Nc1cc(Oc2ccc(Cl)cc2)cc([N+](=O)[O-])c1)c1ccco1	64*	-0.19	i	58	68
CC(C)c1ccc(S(=O)(=O)c2cn(Cc3ccc(F)cc3)c3cc4c(cc3c2=O)OCO4)cc1	98*	-0.77	i	87	92
CC/C(=C\C1CCCCC1)C(NP(=O)(c1ccccc1)c1ccccc1)c1ccccc1 (stereo not given)	21	0.38	i	4	5.6*
O=C(Nc1ccccc1-c1nc2ccccc2o1)c1ccc2c(c1)OCCO2	-2	0.41	i	·	·
CCCc1nc2ccc(NC(C)=O)cc2c(=O)n1Cc1ccc(Cl)cc1	83*	-1.2	i	·	·
O=C(Nc1cc(Sc2nc3ccccc3s2)cc([N+](=O)[O-])c1)c1cccc(F)c1F	73*	-0.28	i	35	55
CSc1cccc(NC(=O)CSc2ccc(Cl)cc2)c1	54*	0.17	i	102	100
COc1ccc(CC2(C)OC(c3ccncc3)=NN2C(C)=O)cc1 (stereo not given)	-1	1.1	i	·	·
Cc1ccc(-n2cc(CN3CCC(CO)(Cc4ccccc4)CC3)cn2)cc1	80*	-0.14	i	·	·
C=CCNC(=O)c1oc2ccc(S(=O)(=O)N(CC)CC)cc2c1C	98*	0.91	i	100	97
CCc1ccc(N2CN(Cc3ccco3)CNC2=S)cc1	·	-1.5	·	·	·
CC1=CC(C)(C)Nc2ccc(OC(=O)CCN3C(=O)c4ccccc4C3=O)cc21	79*	-0.5	i	1.5*	1.2*
CCOc1ccc(NC(=O)CCN2CCN(S(=O)(=O)c3cc(Cl)ccc3OC)CC2)cc1	99*	-0.2	i	108	102
CC1=C(C(=O)Nc2ccccc2)C(c2cccnc2)n2ncnc2N1 (stereo not given)	-2	-0.071	i	·	·
CCOC(=O)c1cc2c(=O)n3cccc(C)c3nc2n(CCOC)c1=NC(C)=O	·	-0.27	·	·	·
SMILES	L major viab	Dynein cargo inh	Autophagy mod	HCT116 PTEN-null	bCat KO growth
O=C(c1ccccc1)c1cc([N+](=O)[O-])ccc1N1CCOCC1	1	-0.53	i	13	13
O=C(NC(=S)NCC1CCCO1)c1ccc(Br)o1 (stereo not given)	-3	0.44	i	·	·
COc1cccc(N/C(SCc2cccc([N+](=O)[O-])c2)=C(/C#N)C(N)=O)c1	94*	-1.4	i	·	·
COc1ccc(/C=N/Nc2nc(-c3ccc(Cl)cc3)cc(C(F)(F)F)n2)c(OC)c1	-6	-0.63	i	96	89
Cc1ccc(NC(=S)Nc2ccccn2)cc1C	·	0.57	·	·	·
Cc1cccc(C)c1NC(=O)COC(=O)c1ccc2[nH]c3c(c2c1)CCCC3	6	2.3	i	·	·
COc1ccc(CCC(=O)Nc2cccc(Cl)c2)cc1	-7	0.043	i	100	92
O=C(CN1CCCCCC1)NCCc1ccc(F)cc1	4	-0.22	i	89	84
Cc1cc(C(=O)N/N=C/c2cc(Br)ccc2OC(=O)c2ccc(Br)cc2)n[nH]1	98*	0.11	i	9	14
COc1ccc(S(=O)(=O)N(C)C)cc1NCC(=O)Nc1cccc(C#N)c1	1	-0.6	i	·	·
COc1ccc(-c2cc(CNC(C)=O)on2)cc1	-6	·	i	88	102
O=C(Nc1ccc2nc(-c3cccs3)c(-c3cccs3)nc2c1)NC1CC1	64*	-0.082	i	84	90
C/C(=N\Nc1cc(C)nc(-c2ccccc2O)n1)c1ccccc1	5	0.9	i	·	·
COc1ccc(-n2c(SCc3cn4c(C)cccc4n3)nc3ccccc3c2=O)cc1OC	44	1.5	i	·	·
CCC(CC)c1nnc(NC(=O)c2cccnc2SC)s1	-3	-0.89	i	·	·
CNC(=S)N1N=C(c2ccc(Br)cc2)CC1c1ccc(OC)cc1 (stereo not given)	99*	0.069	i	77	80
Cn1c(SCC(=O)c2c(N)n(C)c(=O)n(C)c2=O)nnc1-c1ccccc1F	6	1.9	i	·	·
Nc1cccn2c(-c3ccc(Cl)cc3)cnc12	73*	-0.73	i	·	·
Oc1cccc2ccc[n+](CC(O)Cn3c4ccccc4c4ccccc43)c12 (stereo not given)	91*	0.23	i	67	62
Cc1ccc(CN2CCC(c3cc(-c4cccs4)n[nH]3)CC2)cc1	94*	2	i	·	·
CCc1c(C)sc(NC(=O)c2noc(C)c2[N+](=O)[O-])c1C#N	-5	-1	i	·	·
CC(C)N(CCc1ccncc1)C(=O)Nc1ccc(Cl)c(Cl)c1	92*	-0.43	i	84	80
Cc1cc(Cl)c(OCCCN(C)C)c(Br)c1	79*	0.64	i	80	79

Assay outcomes: PubChem, several laboratories
